Only some compounds are listed: those with a hit (about 4.5% of all), similar ones and a draw of the others.
GPR7 antag: blocks human GPR7 receptor signaling; P48145; GPR7-expressing cells, fluorescence antagonist assay; inhibition, % at 4.4 µM; actives 1.1% (n = 290,000); AID 1861; in the data active = inhibition above about 16%, passing the limit was not always enough;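 also: cells stimulated with the agonist NPW; 0% = agonist with vehicle and 100% = vehicle without agonist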
Target sequence (P48145 whole entry, looked up): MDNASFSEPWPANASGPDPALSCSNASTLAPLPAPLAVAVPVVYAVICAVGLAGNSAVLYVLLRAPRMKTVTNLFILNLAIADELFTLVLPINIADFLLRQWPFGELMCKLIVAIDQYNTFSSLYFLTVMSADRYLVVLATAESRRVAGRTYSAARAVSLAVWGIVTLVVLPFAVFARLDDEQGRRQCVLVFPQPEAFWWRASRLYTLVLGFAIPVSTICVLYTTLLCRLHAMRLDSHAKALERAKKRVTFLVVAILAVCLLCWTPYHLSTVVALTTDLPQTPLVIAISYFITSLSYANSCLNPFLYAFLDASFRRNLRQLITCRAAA
TAAR1 antag: human TAAR1 antagonism. actives 1.5% (n = 360,000). AID 624466. Q96RJ0. CHO RD-HGA16 TAAR1, Fluo-8 calcium fluorescence, antagonist. inhibition, % at 3 µM;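 active = inhibition above a per-plate cutoff, the mean inhibition of test compounds on that plate plus 3 SD, cut at about 49% in these data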;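 also: 0% = DMSO plus EC80 beta-PEA response and 100% = DMSO alone without agonist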
Target sequence (Q96RJ0 whole entry, looked up): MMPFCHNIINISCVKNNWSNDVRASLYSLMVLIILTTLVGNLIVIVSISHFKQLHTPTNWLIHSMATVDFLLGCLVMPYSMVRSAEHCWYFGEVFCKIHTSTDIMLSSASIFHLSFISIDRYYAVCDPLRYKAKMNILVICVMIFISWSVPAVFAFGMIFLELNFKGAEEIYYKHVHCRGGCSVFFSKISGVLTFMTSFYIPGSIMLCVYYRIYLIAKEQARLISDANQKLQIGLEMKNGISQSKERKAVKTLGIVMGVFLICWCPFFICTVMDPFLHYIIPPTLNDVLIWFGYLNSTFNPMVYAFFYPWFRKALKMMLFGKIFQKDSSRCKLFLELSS
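System: RD-HGA16 CHO cells with stable hTAAR1 and Gα16 | Probe or stimulus: EC80 β-phenethylamine stimulus | Dosing: 3 µM, single point | Times: Dye loading 75 min at 37 °C, then 30 min room temperature | Measured by: Fluo-8 calcium-sensitive fluorescence | Read-out basis: % inhibition of agonist calcium response | Replicates: n of 1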
OX1R antag-1: antagonists of human orexin 1 receptor (OX1R); inhibition, % at 6.6 µM; O43613; AID 485270; OX1R-expressing cells, FRET antagonist read-out; actives 1.8% (n = 330,000); in the data active = inhibition mostly above about 38%, no sharp cut-off; inactive = mostly below about 40%;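 also: 0% = agonist challenge alone and 100% = reference antagonist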
TAAR1 agonist: agonists of human TAAR1; Q96RJ0; CHO RD-HGA16 TAAR1, Fluo-8 calcium fluorescence; vehicle wells 0%, saturating PEA agonist 100%; activation, % at 3 µM; actives 0.99% (n = 360,000); AID 624467;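 active = activation above the mean activation of all test compounds in the run plus 3 SD, cut at about 38% in these data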
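test system = CHO RD-HGA16 cells carrying human TAAR1 plus Gα16 | schedule = 17-24 h seeding, 75 min 37 °C dye, 30 min RT | compound dosing = 3 µM single concentration | control set = DMSO and PEA EC100 | replicates = n 1 | signal = Fluo-8 fluorescence, 5 s baseline then 140 s kinetic read | measure = percent activation vs PEA EC100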
OX1R antag-2: antagonists of human orexin 1 receptor | O43613 | CHO/OX1R cells, Fluo-8 calcium fluorescence, orexin A | inhibition, % at 5 µM | actives 0.43% (n = 330,000) | AID 434989;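 active = inhibition above its plate's threshold, mean inhibition of all tested compounds on the plate plus 3 SD, cut at about 37% in these data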;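 also: 0% = orexin A challenge wells and 100% = SB-334867-A antagonist wells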
CHO parental Ca: signal in parental CHO cells, OX1R antagonist counter-screen; parental CHO-K1, ATP-induced calcium, Fluo-8 fluorescence; actives 0.63% (n = 330,000); inhibition, % at 5.6 µM;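 active = inhibition above that plate's mean sample inhibition plus 3 SD, cut at about 26% in these data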;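 also: 0% = ATP-challenged DMSO wells and 100% = DMSO wells without ATP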
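Assay system: untransfected parental CHO cell line. Also added: ATP agonist challenge. Dosing: one dose, 5.6 µM nominal. Measured by: Fluo-8 fluorescence. Read-out: % inhibition. Benchmarks: ATP wells versus no-ATP DMSO wells. Repeats: no replicates.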
GPR7 antag cf: human GPR7 antagonism, confirmation assay. shares compounds with GPR7 antag. GPR7-expressing cells, calcium fluorescence antagonist mode. inhibition, % at 4.4 µM. actives 52% (n = 2,400); in the data active = inhibition above about 24%;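 also: stimulated with the GPR7 agonist NPW; 0% = agonist plus vehicle and 100% = vehicle alone without agonist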
MCHR1 antagonist: antagonizes human MCHR1, a GPR7 antagonist counter-screen; shares compounds with GPR7 antag; MCHR1-expressing cells, fluorescence antagonist assay; inhibition, % at 4.4 µM; actives 62% (n = 2,400); AID 2148; in the data active = inhibition above about 22%;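 also: 0% = vehicle with agonist and 100% = vehicle without agonist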
* = called active by the depositor.

`COc1ccccc1N(C)S(=O)(=O)c1ccc(C(=O)N2CCCc3ccccc32)cc1` gave GPR7 antag 17.0, TAAR1 antag 45.3, OX1R antag-1 29.7, TAAR1 agonist 15.2, OX1R antag-2 -5.1 and CHO parental Ca 15.4.
For CCNC(=S)N/N=C/c1cccc(/C=N/NC(=S)NCC)c1 the results were GPR7 antag -2.2, TAAR1 antag 24.9, OX1R antag-1 12.1, TAAR1 agonist 7.8, OX1R antag-2 -12.6 and CHO parental Ca -4.3.
`COc1cccc2cc(C(C)N(CCCN3CCOCC3)C(=S)Nc3cc(C)ccc3C)oc12` (stereo unspecified) gave GPR7 antag -2.6, TAAR1 antag -30.5, OX1R antag-1 5.5, TAAR1 agonist -2.5, OX1R antag-2 -14.7 and CHO parental Ca -6.2.
COc1cccc(C2c3[nH]c4ccccc4c3CCN2C(=O)c2ccccc2F)c1OC (stereo unspecified) was read as GPR7 antag 36.9*, TAAR1 antag -0.4, OX1R antag-1 17.1, TAAR1 agonist 3.9, OX1R antag-2 -6.9, CHO parental Ca -0.8, GPR7 antag cf 27.0* and MCHR1 antagonist 35.4*.
CCc1cc(=O)oc2c3c(cc(OCC(=O)NCc4ccco4)c12)OC(C)(C)CC3 was read as GPR7 antag 41.2*, OX1R antag-1 10.5, OX1R antag-2 -28.5, CHO parental Ca 5.5, GPR7 antag cf 14.6 and MCHR1 antagonist 31.6*.
Screening CCN(C(=O)c1ccc(S(=O)(=O)N2CCCCC2)cc1)C1CCS(=O)(=O)C1 (stereo unspecified) returned TAAR1 antag -12.6, OX1R antag-1 13.2, TAAR1 agonist 0.7, OX1R antag-2 -11.1 and CHO parental Ca 1.1.
`Cc1cccc2nc(-c3cccc(NC(=O)Cc4ccccc4)c3)cn12` gave GPR7 antag -6.1, TAAR1 antag -5.4, OX1R antag-1 32.4, TAAR1 agonist -1.1, OX1R antag-2 -41.0 and CHO parental Ca -25.5.
CCN1CCN(C(=O)c2cc3c(s2)-c2ccccc2S(=O)(=O)C3)CC1 was read as GPR7 antag -7.3, TAAR1 antag -8.6, OX1R antag-1 22.8, TAAR1 agonist 1.6, OX1R antag-2 -10.9 and CHO parental Ca -1.3.
Screening Cc1ccnc(NC2OC(=O)c3ccccc32)c1 (stereo unspecified) returned GPR7 antag 15.6, TAAR1 antag -12.7, OX1R antag-1 17.8, TAAR1 agonist 3.2, OX1R antag-2 3.3 and CHO parental Ca 4.3.
`CCSc1nsc(NC(=O)Nc2cccc(F)c2)n1` gave GPR7 antag 35.7*, TAAR1 antag 17.1, OX1R antag-1 84.4*, TAAR1 agonist 14.4, OX1R antag-2 103.8*, CHO parental Ca 101.2*, GPR7 antag cf 45.9* and MCHR1 antagonist 59.9*.
Screening Oc1ccc(Nc2nnc(-c3ccc(O)cc3)c3ccccc23)cc1 returned GPR7 antag 39.3*, TAAR1 antag -14.1, OX1R antag-1 21.6, TAAR1 agonist -1.0, OX1R antag-2 19.7, CHO parental Ca -5.6, GPR7 antag cf 53.8* and MCHR1 antagonist 62.5*.
CSc1nc(N)nc(SCC(=O)Nc2cccc(F)c2)c1C#N was read as GPR7 antag 25.7*, TAAR1 antag 39.9, OX1R antag-1 38.7, TAAR1 agonist 12.5, OX1R antag-2 15.7, CHO parental Ca 62.4*, GPR7 antag cf 20.1 and MCHR1 antagonist 63.6*.
Screening Cc1cc([N+](=O)[O-])nn1CC(=O)Nc1c(C)n(C)n(-c2ccccc2)c1=O returned GPR7 antag 31.3*, TAAR1 antag -1.1, OX1R antag-1 29.1, TAAR1 agonist 2.9, OX1R antag-2 -19.4, CHO parental Ca -14.4, GPR7 antag cf -1.6 and MCHR1 antagonist 1.2.
Screening CCc1ccc(CN(C)C(=O)c2cc(COc3cccc4cnccc34)on2)cc1 returned GPR7 antag 37.5*, TAAR1 antag 50.7*, OX1R antag-1 34.6, TAAR1 agonist 1.9, OX1R antag-2 50.5*, CHO parental Ca 67.2*, GPR7 antag cf 22.5 and MCHR1 antagonist 45.8*.
Screening CN(C)S(=O)(=O)n1cc(/C=C(\NC(=O)c2ccccc2Cl)C(=O)N2CCCC2)c2ccccc21 returned GPR7 antag 31.5*, TAAR1 antag 45.2, OX1R antag-1 3.0, TAAR1 agonist 13.6, OX1R antag-2 -6.6, CHO parental Ca -19.2, GPR7 antag cf 9.6 and MCHR1 antagonist 34.4*.
`O=C(CSc1nncs1)Nc1ccc(N2CCCCC2)cc1` gave TAAR1 antag 14.5, OX1R antag-1 -2.8, TAAR1 agonist 1.8, OX1R antag-2 -1.9 and CHO parental Ca 2.3.
O=C(NCc1cccnc1)c1ccc(COc2cccc3ccccc23)o1 was read as GPR7 antag 31.9*, TAAR1 antag 10.3, OX1R antag-1 43.9, TAAR1 agonist 9.6, OX1R antag-2 -16.0, CHO parental Ca -28.2, GPR7 antag cf 44.5* and MCHR1 antagonist 43.0*.
`Cc1cc(OCCCC(=O)Nc2cccc(-n3cnnn3)c2)ccc1Cl` gave GPR7 antag 29.1*, TAAR1 antag 59.9*, OX1R antag-1 14.0, TAAR1 agonist 6.9, OX1R antag-2 21.9, CHO parental Ca 32.4, GPR7 antag cf 47.5* and MCHR1 antagonist 81.7*.
Screening Cc1ccc(S(=O)(=O)N2CCCCC2)c2nsnc12 returned GPR7 antag -13.3, TAAR1 antag 1.6, OX1R antag-1 26.9, TAAR1 agonist -0.4, OX1R antag-2 -24.4 and CHO parental Ca -6.0.
For CC(C)(C)c1ccc(C(=O)N2CCC(C(=O)c3ccccc3)CC2)cc1 the results were GPR7 antag 41.1*, TAAR1 antag 4.5, OX1R antag-1 -5.8, TAAR1 agonist 2.6, OX1R antag-2 -1.1, CHO parental Ca 24.5, GPR7 antag cf 38.7* and MCHR1 antagonist 38.3*.
Cc1nc2c(-c3ccc(Cl)cc3)cnn2c(N)c1-c1ccc(F)cc1 was read as GPR7 antag -8.2, TAAR1 antag 6.9, OX1R antag-1 15.0, TAAR1 agonist 0.5, OX1R antag-2 -22.6 and CHO parental Ca 0.6.
CN(C)CCN(C(=O)c1ccc2c(c1)OCCO2)c1nc2ccc(Cl)cc2s1 was read as GPR7 antag -15.7, TAAR1 antag 22.6, OX1R antag-1 18.9, TAAR1 agonist 2.0, OX1R antag-2 -16.2 and CHO parental Ca -10.0.
Screening Cc1cccc2sc(N(CCCN(C)C)C(=O)CCc3ccccc3)nc12 returned GPR7 antag 22.9*, TAAR1 antag 4.4, OX1R antag-1 8.5, TAAR1 agonist 12.7, OX1R antag-2 -11.6, CHO parental Ca 12.1, GPR7 antag cf 60.6* and MCHR1 antagonist 56.0*.
